Assay results from ChEMBL document CHEMBL1155372, “Design and synthesis of novel deoxybenzoin derivatives as FabH inhibitors and anti-inflammatory agents” (Bioorg Med Chem Lett, 2010).
pIC50: −log10 of the molar value. In brackets after ≈: the same amount, converted by molar mass. Activity calls are given as the source filed them. The rule behind the calls is not given here.

Experiments:
Escherichia coli = assay: Antibacterial activity against Escherichia coli ATCC 35218; format: functional
Bacillus subtilis = assay: Antibacterial activity against Bacillus subtilis ATCC 6633; format: functional
Pseudomonas aeruginosa = assay: Antibacterial activity against Pseudomonas aeruginosa ATCC 2785; format: functional
Staphylococcus aureus = assay: Antibacterial activity against Staphylococcus aureus ATCC 6538; format: functional
Candida albicans = assay: Antifungal activity against Candida albicans ATCC 10231; format: functional
Aspergillus niger = assay: Antifungal activity against Aspergillus niger ATCC 16404; format: functional
Trichophyton rubrum = assay: Antifungal activity against Trichophyton rubrum ATCC 10218
[1] = Inhibition of Escherichia coli FabH expressed after 25 mins by liquid scintillation counting
AGS [2] = assay: Inhibition of Escherichia coli-stimulated IL-8 production in human AGS cells at 15 to 60 umol/L after 12 hrs by ELISA; format: functional, cell-based
Procedure, shortened: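 AGS gastric mucosal cells stimulated with Escherichia coli water extract to induce IL-8 production, with agent added at 15, 30 and 60 μmol L⁻¹. IL-8 released was measured in pg mL⁻¹ and compared with extract-stimulated control. Values are means ± SEM of 3–5 experiments.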

AGS [3] = assay: Cytotoxicity against human AGS cells at 15 to 60 umol/L after 48 hrs by MTT assay; format: cell-based
Procedure, shortened: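 AGS gastric cells incubated with test agent at serial concentrations of 15, 30 and 60 μmol L⁻¹. Viability read by MTT assay 48 h later. Values are means ± SEM of 4–6 experiments.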

| MIC (Escherichia coli) [µg/mL] | MIC (Bacillus subtilis) [µg/mL] | MIC (Pseudomonas aeruginosa) [µg/mL] | MIC (Staphylococcus aureus) [µg/mL] | MIC (Candida albicans) [µg/mL] | MIC (Aspergillus niger) [µg/mL] | MIC (Trichophyton rubrum) [µg/mL] | pIC50 [1] | Compound | inhibition (AGS [2]) | Activity (AGS [3]) |
| --- | --- | --- | --- | --- | --- | --- | --- | --- | --- | --- |
| 25 (≈ 65.4 µM) | 50 (≈ 131 µM) | 25 (≈ 65.4 µM) | 25 (≈ 65.4 µM) | > 50 | > 50 | > 50 |  | O=[N+]([O-])c1ccc(/N=C(/Cc2ccc(F)cc2)c2ccc(O)c(O)c2O)cc1 |  |  |
| 25 (≈ 70.7 µM) | 50 (≈ 141 µM) | 50 (≈ 141 µM) | 50 (≈ 141 µM) | > 50 | > 50 | > 50 |  | Oc1ccc(/N=C(/Cc2ccc(Cl)cc2)c2ccc(O)c(O)c2)cc1 |  |  |
| 50 (≈ 136 µM) | 25 (≈ 68 µM) | 50 (≈ 136 µM) | 25 (≈ 68 µM) | > 50 | > 50 | > 50 |  | Cc1ccc(/N=C(/Cc2ccc(Cl)cc2)c2ccc(O)c(O)c2O)cc1 |  |  |
| 6.25 (≈ 17.7 µM) | 25 (≈ 70.7 µM) | 12.5 (≈ 35.3 µM) | > 50 | > 50 | > 50 | > 50 | 4.69 | Oc1ccc(/N=C(/Cc2ccc(Cl)cc2)c2ccc(O)cc2O)cc1 |  |  |
| 12.5 (≈ 28.9 µM) | 50 (≈ 116 µM) | 25 (≈ 57.8 µM) | 50 (≈ 116 µM) | > 50 | > 50 | > 50 |  | Oc1ccc(/C(Cc2ccc(Cl)cc2)=N\c2ccc(Br)cc2)c(O)c1O |  |  |
|  |  |  |  | > 50 | > 50 | > 50 |  | O=C(Cc1ccc(F)cc1)c1ccc(O)c(O)c1 |  |  |
| 3.12 (≈ 7.5 µM) | 12.5 (≈ 30 µM) | 3.12 (≈ 7.5 µM) | 25 (≈ 60 µM) | > 50 | > 50 | > 50 | 5.04 | Oc1ccc(/C(Cc2ccc(Cl)cc2)=N\c2ccc(Br)cc2)c(O)c1 |  |  |
| 12.5 (≈ 33.6 µM) | 50 (≈ 134 µM) | 12.5 (≈ 33.6 µM) | 50 (≈ 134 µM) | > 50 | > 50 | > 50 |  | Oc1ccc(/C(Cc2ccc(F)cc2)=N\c2ccc(Cl)cc2)c(O)c1O |  |  |
| 6.25 (≈ 17.6 µM) | 25 (≈ 70.3 µM) | 6.25 (≈ 17.6 µM) | 25 (≈ 70.3 µM) | > 50 | > 50 | > 50 |  | Oc1ccc(/C(Cc2ccc(F)cc2)=N\c2ccc(Cl)cc2)cc1O |  |  |
| 12.5 (≈ 37.1 µM) | 50 (≈ 148 µM) | 25 (≈ 74.1 µM) | 25 (≈ 74.1 µM) | > 50 | > 50 | > 50 |  | Oc1ccc(/N=C(/Cc2ccc(F)cc2)c2ccc(O)cc2O)cc1 |  |  |
|  |  |  |  |  |  |  |  | CC(=O)Oc1ccccc1C(=O)O [ASPIRIN] | Active | Non-toxic |
|  |  |  |  | > 50 | > 50 | > 50 |  | O=C(Cc1ccc(F)cc1)c1ccc(O)cc1O |  |  |
| 50 (≈ 142 µM) | 50 (≈ 142 µM) | 50 (≈ 142 µM) | 50 (≈ 142 µM) | > 50 | > 50 | > 50 |  | Cc1ccc(/N=C(/Cc2ccc(F)cc2)c2ccc(O)c(O)c2O)cc1 | inactive |  |
| 25 (≈ 70.8 µM) | 50 (≈ 142 µM) | 50 (≈ 142 µM) | 50 (≈ 142 µM) | > 50 | > 50 | > 50 | 4.20 | Oc1ccc(/N=C(/Cc2ccc(F)cc2)c2ccc(O)c(O)c2O)cc1 |  |  |
| 6.25 (≈ 16.8 µM) | 50 (≈ 134 µM) | 6.25 (≈ 16.8 µM) | 50 (≈ 134 µM) | > 50 | > 50 | > 50 |  | Oc1ccc(/C(Cc2ccc(Cl)cc2)=N\c2ccc(Cl)cc2)cc1O |  |  |
|  |  |  |  | > 50 | > 50 | > 50 |  | O=C(Cc1ccc(F)cc1)c1ccc(O)c(O)c1O |  |  |
| 25 (≈ 68.2 µM) | 50 (≈ 136 µM) | 25 (≈ 68.2 µM) | 50 (≈ 136 µM) | > 50 | > 50 | > 50 |  | O=[N+]([O-])c1ccc(/N=C(/Cc2ccc(F)cc2)c2ccc(O)c(O)c2)cc1 |  |  |
| 3.12 (≈ 7.81 µM) | 50 (≈ 125 µM) | 6.25 (≈ 15.6 µM) | 50 (≈ 125 µM) | > 50 | > 50 | > 50 | 5.08 | Oc1ccc(/C(Cc2ccc(F)cc2)=N\c2ccc(Br)cc2)c(O)c1 |  |  |
|  |  |  |  | > 50 | > 50 | > 50 |  | O=C(Cc1ccc(Cl)cc1)c1ccc(O)c(O)c1 |  |  |

| MIC (Escherichia coli) [µg/mL] | MIC (Bacillus subtilis) [µg/mL] | MIC (Pseudomonas aeruginosa) [µg/mL] | MIC (Staphylococcus aureus) [µg/mL] | MIC (Candida albicans) [µg/mL] | MIC (Aspergillus niger) [µg/mL] | MIC (Trichophyton rubrum) [µg/mL] | pIC50 [1] | Compound | inhibition (AGS [2]) | Activity (AGS [3]) |
| --- | --- | --- | --- | --- | --- | --- | --- | --- | --- | --- |
|  |  |  |  | > 50 | > 50 | > 50 |  | O=C(Cc1ccc(Cl)cc1)c1ccc(O)cc1O |  |  |
| 6.25 (≈ 17.1 µM) | 50 (≈ 136 µM) | 12.5 (≈ 34.1 µM) | 50 (≈ 136 µM) | > 50 | > 50 | > 50 | 4.54 | O=[N+]([O-])c1ccc(/N=C(/Cc2ccc(F)cc2)c2ccc(O)cc2O)cc1 |  |  |
| 25 (≈ 67.6 µM) | 50 (≈ 135 µM) | 50 (≈ 135 µM) | 25 (≈ 67.6 µM) | > 50 | > 50 | > 50 |  | Oc1ccc(/N=C(/Cc2ccc(Cl)cc2)c2ccc(O)c(O)c2O)cc1 |  |  |
| 25 (≈ 74.5 µM) | 25 (≈ 74.5 µM) | 25 (≈ 74.5 µM) | 25 (≈ 74.5 µM) | > 50 | > 50 | > 50 | 4.45 | Cc1ccc(/N=C(/Cc2ccc(F)cc2)c2ccc(O)cc2O)cc1 |  |  |
|  |  |  |  | > 50 | > 50 | > 50 |  | O=C(Cc1ccc(Cl)cc1)c1ccc(O)c(O)c1O |  |  |
| 25 (≈ 65.3 µM) | 25 (≈ 65.3 µM) | 25 (≈ 65.3 µM) | 12.5 (≈ 32.7 µM) | > 50 | > 50 | > 50 |  | O=[N+]([O-])c1ccc(/N=C(/Cc2ccc(Cl)cc2)c2ccc(O)c(O)c2)cc1 |  |  |
| 50 (≈ 148 µM) | 25 (≈ 74.1 µM) | 50 (≈ 148 µM) | 50 (≈ 148 µM) | > 50 | > 50 | > 50 |  | Oc1ccc(/N=C(/Cc2ccc(F)cc2)c2ccc(O)c(O)c2)cc1 |  |  |
| 6.25 (≈ 16.3 µM) | 25 (≈ 65.3 µM) | 6.25 (≈ 16.3 µM) | 12.5 (≈ 32.7 µM) | > 50 | > 50 | > 50 | 5.06 | O=[N+]([O-])c1ccc(/N=C(/Cc2ccc(Cl)cc2)c2ccc(O)cc2O)cc1 |  |  |
| 12.5 (≈ 32.2 µM) | 50 (≈ 129 µM) | 25 (≈ 64.4 µM) | 50 (≈ 129 µM) | > 50 | > 50 | > 50 |  | Oc1ccc(/C(Cc2ccc(Cl)cc2)=N\c2ccc(Cl)cc2)c(O)c1O |  |  |
| 12.5 (≈ 35.5 µM) | 25 (≈ 71.1 µM) | 12.5 (≈ 35.5 µM) | 12.5 (≈ 35.5 µM) | > 50 | > 50 | > 50 | 4.82 | Cc1ccc(/N=C(/Cc2ccc(Cl)cc2)c2ccc(O)cc2O)cc1 |  |  |
| 1.56 (≈ 4.39 µM) | 50 (≈ 141 µM) | 1.56 (≈ 4.39 µM) | 50 (≈ 141 µM) | > 50 | > 50 | > 50 | 5.41 | Oc1ccc(/C(Cc2ccc(F)cc2)=N\c2ccc(Cl)cc2)c(O)c1 |  |  |
| 0.78 (≈ 2.1 µM) | 25 (≈ 67.2 µM) | 1.56 (≈ 4.2 µM) | 25 (≈ 67.2 µM) | > 50 | > 50 | > 50 | 5.74 | Oc1ccc(/C(Cc2ccc(Cl)cc2)=N\c2ccc(Cl)cc2)c(O)c1 |  | Non-toxic |
| 50 (≈ 125 µM) | 50 (≈ 125 µM) | 50 (≈ 125 µM) | 50 (≈ 125 µM) | > 50 | > 50 | > 50 |  | O=[N+]([O-])c1ccc(/N=C(/Cc2ccc(Cl)cc2)c2ccc(O)c(O)c2O)cc1 |  |  |
| 12.5 (≈ 30 µM) | 25 (≈ 60 µM) | 12.5 (≈ 30 µM) | 25 (≈ 60 µM) | > 50 | > 50 | > 50 |  | Oc1ccc(/C(Cc2ccc(Cl)cc2)=N\c2ccc(Br)cc2)cc1O |  |  |
| 25 (≈ 71.1 µM) | 50 (≈ 142 µM) | 50 (≈ 142 µM) | 50 (≈ 142 µM) | > 50 | > 50 | > 50 |  | Cc1ccc(/N=C(/Cc2ccc(Cl)cc2)c2ccc(O)c(O)c2)cc1 |  |  |
| 3.12 (≈ 6.46 µM) | 0.39 (≈ 0.807 µM) | 3.12 (≈ 6.46 µM) | 1.56 (≈ 3.23 µM) |  |  |  |  | NC[C@H]1O[C@H](O[C@H]2[C@H](O)[C@@H](O[C@H]3O[C@H](CO)[C@@H](O)[C@H](N)[C@H]3O)[C@H](N)C[C@@H]2N)[C@H](N)[C@@H](O)[C@@H]1O [BEKANAMYCIN] |  |  |
| 25 (≈ 74.5 µM) | 25 (≈ 74.5 µM) | 50 (≈ 149 µM) | 12.5 (≈ 37.3 µM) | > 50 | > 50 | > 50 |  | Cc1ccc(/N=C(/Cc2ccc(F)cc2)c2ccc(O)c(O)c2)cc1 |  |  |
| 25 (≈ 60.1 µM) | 25 (≈ 60.1 µM) | 25 (≈ 60.1 µM) | 25 (≈ 60.1 µM) | > 50 | > 50 | > 50 |  | Oc1ccc(/C(Cc2ccc(F)cc2)=N\c2ccc(Br)cc2)c(O)c1O |  |  |
| 12.5 (≈ 31.2 µM) | 25 (≈ 62.5 µM) | 25 (≈ 62.5 µM) | 50 (≈ 125 µM) | > 50 | > 50 | > 50 |  | Oc1ccc(/C(Cc2ccc(F)cc2)=N\c2ccc(Br)cc2)cc1O |  |  |

| Compound | MIC (Escherichia coli) [µg/mL] | MIC (Bacillus subtilis) [µg/mL] | MIC (Pseudomonas aeruginosa) [µg/mL] | MIC (Staphylococcus aureus) [µg/mL] | MIC (Candida albicans) [µg/mL] | MIC (Aspergillus niger) [µg/mL] | MIC (Trichophyton rubrum) [µg/mL] | pIC50 [1] | inhibition (AGS [2]) | Activity (AGS [3]) |
| --- | --- | --- | --- | --- | --- | --- | --- | --- | --- | --- |
| CC1(C)S[C@@H]2[C@H](NC(=O)Cc3ccccc3)C(=O)N2[C@H]1C(=O)O [PENICILLIN G] | 6.25 (≈ 18.7 µM) | 1.56 (≈ 4.67 µM) | 6.25 (≈ 18.7 µM) | 1.56 (≈ 4.67 µM) |  |  |  |  |  |  |
